Compound activity: PubChem BioAssay, Broad Institute
Most compounds without a hit are left out; they make up all but 3.5% or so of the library.
ERAP1 HTS inh = inhibitors of human ERAP1 aminopeptidase; Q9NZ08; recombinant ERAP1, Leu-AMC fluorescence, 60 min; inhibition, % at 10.7 µM; 340,000 tested, 0.15% active; AID 652197;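 active = mean replicate inhibition of at least 30%, or all replicates individually reaching that 30% level; inactive = mean below 30% and not every replicate reaching it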;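 note: 0% = neutral control wells and 100% = L-leucinethiol positive control wells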
Target sequence (Q9NZ08 whole entry, looked up): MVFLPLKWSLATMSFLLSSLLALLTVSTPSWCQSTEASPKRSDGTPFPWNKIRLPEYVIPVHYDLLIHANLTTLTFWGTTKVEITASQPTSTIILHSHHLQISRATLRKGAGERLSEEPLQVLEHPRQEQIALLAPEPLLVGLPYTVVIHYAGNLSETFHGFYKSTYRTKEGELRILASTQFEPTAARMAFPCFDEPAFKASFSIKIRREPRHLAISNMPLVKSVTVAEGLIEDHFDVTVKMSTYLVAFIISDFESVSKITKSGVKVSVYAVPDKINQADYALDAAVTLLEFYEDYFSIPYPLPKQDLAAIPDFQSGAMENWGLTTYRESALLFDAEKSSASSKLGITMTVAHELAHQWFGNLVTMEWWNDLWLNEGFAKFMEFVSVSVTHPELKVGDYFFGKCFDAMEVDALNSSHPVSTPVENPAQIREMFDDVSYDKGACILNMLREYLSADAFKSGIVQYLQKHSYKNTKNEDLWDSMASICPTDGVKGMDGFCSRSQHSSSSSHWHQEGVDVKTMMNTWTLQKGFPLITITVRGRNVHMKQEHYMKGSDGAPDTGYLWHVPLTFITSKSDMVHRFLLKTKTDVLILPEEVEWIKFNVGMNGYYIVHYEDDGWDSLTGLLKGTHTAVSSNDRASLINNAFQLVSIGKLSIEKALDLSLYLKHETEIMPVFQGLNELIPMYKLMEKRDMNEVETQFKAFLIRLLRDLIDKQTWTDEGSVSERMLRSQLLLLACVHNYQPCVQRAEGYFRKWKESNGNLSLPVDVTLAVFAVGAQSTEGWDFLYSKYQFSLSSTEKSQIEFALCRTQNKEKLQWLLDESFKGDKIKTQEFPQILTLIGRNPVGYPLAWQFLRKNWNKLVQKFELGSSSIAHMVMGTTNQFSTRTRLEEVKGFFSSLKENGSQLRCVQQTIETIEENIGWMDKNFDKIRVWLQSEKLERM
MITF TRPM1 HTS = MITF TRPM1 promoter activation in melanoma cells | activation, % at 12.5 µM | SK-MEL-5 TRPM1-promoter luciferase, 24 h; % of positive control, neutral wells = 0 | 300,000 tested, 0.75% active | AID 588334;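 active = mean activation of at least 80% with every replicate also reaching 80%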;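 note: 0% = neutral control wells and 100% = parthenolide positive control wells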
Wnt act = activates Wnt/beta-catenin signaling in a reporter cell assay; activator, plate reader; activation, % at 9.35 µM; 300,000 tested, 1.2% active; AID 743398; in the data active = activation above about 30%, passing the limit was not always enough;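 note: 0% = neutral control wells and 100% = positive control wells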
Cneo AK release = Cryptococcus neoformans lysis via adenylate kinase release; C. neoformans lysis, adenylate kinase release luminescence, 4 h; normalised: neutral wells 0, clomiphene wells 100; lysis activity, % at 15 µM; 360,000 tested, 0.2% active; AID 651654;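 active = mean lysis activity across replicates of at least 80%, whatever share of replicates individually reach that level; inactive = mean lysis activity below 80%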
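Signal: Adenylate kinase release luminescence | Assay system: Log-phase Cryptococcus neoformans yeast cells | Input: Cells at 5 × 10^6 per mL | Buffer or medium: Fresh YPD growth medium | Compound: Single dose | Schedule: Static 4 h at 37 °C with compound, 1 h detection | Controls: Clomiphene | Read-out: Luminescence rise reflecting yeast cell lysis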
esBAF inh = blocks esBAF chromatin remodeling in mouse ES cells. Bmi1-luciferase knock-in reporter, 24 h; 100% = twice the neutral-well signal. reporter increase, % at 12.5 µM. 350,000 tested, 2% active. AID 602393; in the data active = activation above about 40%;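 note: 0% = median of the plate's neutral control wells and 100% = double that signal; a rise in the Bmi1 reporter signal indicates esBAF inhibition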
Env fusion inh = inhibitors of HIV Env-mediated cell fusion | HeLa-JRFL Env/CEM21 cell fusion, luciferase | inhibition, % at 12.3 µM | 360,000 tested, 1.1% active;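 active = mean replicate inhibition score of at least 50 and every replicate individually at or above 50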;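 note: 0% = plate neutral controls and 100% = maraviroc near 300 nM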
* hit, by the source's call; ? = inconclusive; / = no result shown; [ ] = dose if it differs, or a comment.

SMILES | ERAP1 HTS inh | MITF TRPM1 HTS | Wnt act | Cneo AK release | esBAF inh | Env fusion inh
CCS(=O)(=O)Nc1ccc2c(c1)C(=O)N(C)[C@H]1CC[C@@H](CC(=O)NC)O[C@H]1CO2 | -0.6 | / | / | -3.9 | -1.1 | 5.7[16.7 µM]
Cc1[nH]c2ccccc2c1C(=O)/C=C/c1ccccc1 | / | 23.3 | -1.8 | 2.5 | 84.2* | /
Cc1ccc(S(=O)(=O)Nc2ccc3c(c2)C(=O)N([C@@H](C)CO)C[C@H](C)[C@H](CN(C)Cc2ccc(Cl)c(Cl)c2)O3)cc1 | -2.9 | / | / | 6.2 | 7.6 | /
O=C(CCn1c(=O)oc2ccccc21)Nc1ccc2c(c1)OCCO2 | 1.4 | 40.8 | 23.1 | -2.4 | 56.9* | /
CN(C)c1ccc(-c2c(-c3ccc4c(c3)OCO4)noc2-c2ccsc2)cn1 | / | 36.1 | / | 1.2 | 24.9 | /
Cc1ccc(S(=O)(=O)NOCc2ccccc2)cc1 | -1.2 | 4.3 | -0.7 | 1.7 | -7.4 | -0.1
COCCCNC(=S)N/N=C/c1ccccc1O | / | / | 3.4 | / | 49.5* | -70.1
Cc1cc(C)nc(SCC(=O)N2CCc3ccccc32)n1 | -2.7 | 54.2 | 13.2 | -0.4 | 41.8* | -11.1
COC(=O)c1sccc1NC(=O)Nc1ccc(C)cc1 | 3.5 | 19.5 | -1.7 | -10.5 | 44.2* | /
COc1ccccc1CNC(=O)C[C@@H]1CC[C@H]2[C@@H](COC[C@H](O)CN2Cc2ccccc2)O1 | / | / | -1.7 | 0.7 | 2.2 | -11.4
S=C(NCc1ccco1)N/N=C/c1ccccc1Cl | / | -17.7 | 8.8 | / | -3.8 | /
CCCC(=O)Nc1ccc2c(c1)OC[C@@H](C)N(Cc1ccc(-c3ccccn3)cc1)C[C@H](C)[C@H](OC)CN(C)C2=O | -2.1 | / | / | 45.8 | -6.7 | /
Cc1ccc(C(=O)NN=CC(=O)c2ccccc2)c(C)c1 | 1.0 | 60.8 | 34.4* | -0.6 | -31.4 | /
O=C(NCCc1ccccc1)c1cccc(NC(=O)C2CCCC2)c1 | 6.9 | 22.0 | 0.4 | 0.5 | 48.0* | -0.3
O=C(C[C@H]1CC[C@H]2[C@@H](COC[C@@H](O)CN2S(=O)(=O)c2ccccc2)O1)Nc1ccccc1 | -4.6 | / | / | 0.8 | -2.5 | /
O=C(Nc1ccccc1F)NC1CCCCCCC1 | -1.5 | 57.7 | 17.5 | -2.6 | 53.9* | -27.3
COc1cc2cnc(-c3ccccc3F)cc2cc1OC | / | 8.4 | 4.1 | 1.1 | 20.5 | 23.2
CC(C)CC(COCc1ccc(C(F)(F)F)cc1)N1CCN(C(=O)c2ccc(C(F)(F)F)cc2)CCC1=O (stereo unspecified) | 1.4 | 1.1 | -9.7 | 3.6 | -6.7 | 57.5*
COc1ccc(-c2nnc(SC(C)C(=O)Nc3ccc4c(c3)OCCO4)o2)cc1 (stereo unspecified) | / | ? | / | -9.2 | 46.2* | /
CC(C)(C)c1ccc(/C=N/NC(=O)C2CCCC2)cc1 | -0.8 | 32.3 | 3.1 | 4.0 | 55.5* | 53.0
CCC(=NOCc1ccccc1)C(=O)NNS(=O)(=O)c1ccc(C)cc1 | 0.2 | 7.2 | -1.7 | -5.3 | -4.2 | 57.4*
C[C@H](CO)N1C[C@H](C)[C@@H](CN(C)Cc2ccc(C(=O)O)cc2)Oc2c(NC(=O)C3CCOCC3)cccc2C1=O | 0.1 | / | / | -1.9 | 0.1 | -1.1[16.7 µM]
CC1CCC(NC(=O)c2cc3ccccc3cc2O)CC1 (stereo unspecified) | 0.2 | 94.1* | 46.3* | -2.9 | 77.2* | /
COc1ccc(NC(=S)Nc2ccc3nccnc3c2)cc1 | / | 87.6* | / | 3.4 | 64.7* | -6.2
Cc1ccc(C2(C)NC(=O)N(CC(=O)c3ccc4c(c3)OCCO4)C2=O)cc1 (stereo unspecified) | 0.1 | 7.4 | -0.6 | 0.4 | 6.0 | /
O=C(/C=C/Nc1ccc(Oc2ccccc2)cc1)c1ccco1 | 6.3 | 75.5 | 58.6* | / | / | -152.8
COC(=O)[C@@H]1[C@@H](CO)[C@@H]2Cn3c(ccc(-c4ccccc4F)c3=O)[C@@H]2N1C(=O)CC1CC1 | 0.2 | / | / | 56.5 | 4.1 | /
C=CCOC(=O)C1=C(C)NC(SCC(=O)Nc2nccs2)=C(C#N)C1c1ccc(Cl)cc1 (stereo unspecified) | 8.1 | 1.3 | -17.8 | -0.3 | / | 103.0*
S=C(Nc1ccc(Br)cc1Cl)N1CCCC1 | -1.0 | 84.1* | 12.6 | 4.4 | ? | -33.3
COc1cccc(-c2ccc3c(c2)[C@@H]2[C@@H](CCN2S(=O)(=O)c2ccccc2F)[C@H](CO)N3)c1 | -0.7 | / | / | -5.1 | 5.4 | /
